Data: paper PMC5792653 (Nature chemical biology, 2017)
“Also recorded” adds a separate entry of the source.

Experiments:
Rpn11•Rpn8 dimer = Rpn11•Rpn8 dimer (Saccharomyces cerevisiae, UniProt P43588); test: Rpn11•Rpn8 di-Ub cleavage assay; type: biochemical; conditions: K48 linked di-ubiquitin
Procedure, shortened: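 Zn2+-bound Rpn11•Rpn8 dimer expressed and purified. Dimer (5 μM) incubated with K48-linked di-ubiquitin and varying test compound concentrations for 2 h at 30°C in 40 mM HEPES pH 7.5, 100 mM NaCl, 100 mM KCl, 5% glycerol. Stopped with 2× SDS sample buffer, resolved by SDS-PAGE, Coomassie-stained. Two independent experiments.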

thermolysin = thermolysin (Bacillus thermoproteolyticus, UniProt P00800); test: Thermolysin inhibition assay; type: biochemical, bacterial
USP25 = molecular target: T1, USP25 (Homo sapiens, UniProt Q9UHP3); test: In vitro DUB activity assay, USP25; type: biochemical; conditions: 50 μM THL
T1 sequence (Q9UHP3 1-1055): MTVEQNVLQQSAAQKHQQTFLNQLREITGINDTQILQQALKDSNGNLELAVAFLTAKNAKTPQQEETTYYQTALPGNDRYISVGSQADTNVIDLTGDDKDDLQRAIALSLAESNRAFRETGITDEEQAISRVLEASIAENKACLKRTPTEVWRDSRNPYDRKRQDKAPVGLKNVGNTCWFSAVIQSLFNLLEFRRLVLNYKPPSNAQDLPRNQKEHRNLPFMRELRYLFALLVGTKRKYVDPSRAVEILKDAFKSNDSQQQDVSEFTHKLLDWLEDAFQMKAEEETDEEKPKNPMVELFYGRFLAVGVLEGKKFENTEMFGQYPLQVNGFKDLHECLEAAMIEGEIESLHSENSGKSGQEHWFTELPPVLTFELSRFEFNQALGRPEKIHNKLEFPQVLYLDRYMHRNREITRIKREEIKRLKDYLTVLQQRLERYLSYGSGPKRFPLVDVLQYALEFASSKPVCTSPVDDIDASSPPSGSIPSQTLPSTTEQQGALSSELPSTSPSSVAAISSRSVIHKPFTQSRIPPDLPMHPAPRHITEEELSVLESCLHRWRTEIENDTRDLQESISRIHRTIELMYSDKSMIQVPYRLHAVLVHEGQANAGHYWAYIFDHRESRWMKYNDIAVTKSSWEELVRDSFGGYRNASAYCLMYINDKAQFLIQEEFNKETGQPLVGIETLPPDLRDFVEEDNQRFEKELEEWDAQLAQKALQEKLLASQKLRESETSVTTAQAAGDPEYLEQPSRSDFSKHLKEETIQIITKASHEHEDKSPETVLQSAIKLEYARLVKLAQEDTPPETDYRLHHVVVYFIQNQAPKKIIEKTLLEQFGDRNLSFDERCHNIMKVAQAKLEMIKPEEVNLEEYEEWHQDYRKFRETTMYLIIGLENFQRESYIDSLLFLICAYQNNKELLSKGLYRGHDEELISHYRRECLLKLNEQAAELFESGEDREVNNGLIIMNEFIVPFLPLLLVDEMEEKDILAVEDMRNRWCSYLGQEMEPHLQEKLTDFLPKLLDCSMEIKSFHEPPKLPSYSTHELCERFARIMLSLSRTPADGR
Procedure, shortened: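 Human USP25 or USP5 expressed in E. coli and purified. Enzyme (4 nM) preincubated 30 min at 30°C in Hepes pH 7.3 buffer (KOAc, Mg(OAc)2, EGTA, 1 mM DTT, Tween 20, ovalbumin, protease inhibitors) with DMSO, 50 μM test compound or 50 μM PR619. Reaction started with 1 μM K48-linked tetra-ubiquitin, stopped after 10 or 30 min with SDS sample buffer plus DTT, and analysed by anti-Ub Western blot.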

20S proteasome = 20S proteasome (Homo sapiens, UniProt P28072+P28074+Q99436); test: 20S proteasome assay; type: biochemical
Procedure, shortened: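 Purified 20S proteasome (1.4 nM) preincubated at 37°C in 25 mM Hepes pH 7.6, 0.5 mM EDTA, 0.03% SDS. Fluorogenic substrates Suc-LLVY-AMC, Suc-LY-AMC, Bz-VGR-AMC or Z-LLE-AMC added to 10 μM final. Hydrolytic activity read as rate of AMC release by fluorescence at 20 min intervals.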

N.crassa [1] = test: Transcript levels by qRT-PCR in N.crassa; type: cell-based, Neurospora crassa; conditions: 50 μM
Procedure, shortened: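 N. crassa liquid cultures incubated 4 h with indicated test compound concentrations (frq), or with 50 μM over a time course (vvd). RNA quantified by TaqMan qRT-PCR and normalised to 28S rRNA. Three independent experiments, each measured in triplicate.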

N.crassa [2] = test: RNA sequencing; type: cell-based, Neurospora crassa
Procedure, shortened: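 N. crassa treated with 50 μM test compound for 0, 40 and 120 min, then RNA sequenced. Read counts normalised to reads mapping to supercontig 8 (ribosomal loci). Genes in the lower quartile of mean reads discarded as not expressed.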

zebrafish embryos = conditions: cited from earlier work

Sequence of Rpn11•Rpn8 dimer (P43588 2-239 limits assumed): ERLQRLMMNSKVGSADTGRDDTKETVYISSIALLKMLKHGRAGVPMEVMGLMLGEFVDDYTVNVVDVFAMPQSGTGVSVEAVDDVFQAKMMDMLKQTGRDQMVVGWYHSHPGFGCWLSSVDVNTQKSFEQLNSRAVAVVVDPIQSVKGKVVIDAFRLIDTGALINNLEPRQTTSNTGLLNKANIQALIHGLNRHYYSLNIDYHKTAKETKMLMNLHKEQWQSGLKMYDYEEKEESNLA
Sequence of Rpn11•Rpn8 dimer (Q08723 1-179 partner limits assumed): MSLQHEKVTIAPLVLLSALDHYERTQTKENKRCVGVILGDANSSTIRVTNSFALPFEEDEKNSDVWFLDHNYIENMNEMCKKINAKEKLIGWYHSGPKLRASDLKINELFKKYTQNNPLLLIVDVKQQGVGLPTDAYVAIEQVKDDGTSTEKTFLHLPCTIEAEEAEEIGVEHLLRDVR
Sequence of thermolysin (P00800 233-548): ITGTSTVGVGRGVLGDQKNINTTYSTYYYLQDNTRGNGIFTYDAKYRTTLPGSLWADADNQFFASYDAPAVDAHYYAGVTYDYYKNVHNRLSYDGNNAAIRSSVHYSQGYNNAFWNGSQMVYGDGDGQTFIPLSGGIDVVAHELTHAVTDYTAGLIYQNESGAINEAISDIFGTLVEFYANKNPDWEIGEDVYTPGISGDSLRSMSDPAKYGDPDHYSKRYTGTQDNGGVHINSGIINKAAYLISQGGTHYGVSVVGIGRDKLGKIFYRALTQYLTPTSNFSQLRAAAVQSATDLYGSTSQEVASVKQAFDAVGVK

CC(=O)Nc1c2sscc-2n(C)c1=O [THL, thiolutin]
cleavage of di-ubiquitin by purified Rpn11–RPN8 heterodimer (Rpn11•Rpn8 dimer): blocked cleavage of di-ubiquitin; also recorded: directly inhibits Rpn11 activity | IC50 (thermolysin): ~2500 nM | inhibition of cystein isopeptidase UPS25 (USP25): did not inhibit | trypsin-, chymotrypsin-, and caspase-like activities of the proteolytic core (20S proteasome): did not inhibit | levels of the N.crassa transcripts vvd and frq (N.crassa [1]): dropped rapidly | global gene expression (RNAseq) (N.crassa [2]; 50 μM THL for 40 or 120 min): vast majority of genes were efficiently downregulated | number of up-regulated genes (RNAseq) (N.crassa [2]; 50 μM THL, 0, 40, 120 min): 267 genes | lethality of zebrafish embryos (zebrafish embryos): high lethality
